SR-BI DiI-HDL act – enhances SR-BI lipid uptake from DiI-HDL | CHO ldlA[mSR-BI] cells, DiI-HDL uptake fluorescence, 3 h; 100 = double the neutral-control signal | activation, % at 12.5 µM | 0.096% of 320,000 active | AID 504775;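 active = mean replicate activation of at least 60% and every replicate at or above 60%; inconclusive = mean or all-replicate condition met, but not both; inactive = mean below 60% and not all replicates reaching 60%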;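 note: 0% = median plate neutral-control signal and 100% = twice that signal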
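Test system: SR-BI-overexpressing, LDLR-lacking CHO cells; Also added: labelled HDL, 10 µg/mL; Measured by: bottom-read cell fluorescence after medium removal, ex 550/em 595 nm; Timing: 3 h uptake period with compound, 37 °C; Buffer or medium: F12, 0.5% BSA, 25 mM HEPES; Doses: single compound concentration, delivered by pin transfer.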
HTR2A ag – mouse HTR2A agonism via beta-arrestin recruitment; activation, % at 7.6 µM; 0.66% of 360,000 active; AID 624169; CHO-K1 mHTR2A beta-arrestin complementation, luminescence; percent of 30 µM serotonin response;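 active = activation above a run cutoff, the mean activation of all tested compounds plus 3 SD, cut at about 14% in these data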;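 note: 0% = plate median of compound wells and 100% = 30 µM serotonin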
SR-BI DiI inh – inhibitors of mouse SR-BI mediated HDL lipid uptake | inhibition, % at 12.5 µM | ldlA[mSR-BI] CHO cells, DiI-HDL uptake fluorescence, 3 h | AID 488896 | 0.96% of 320,000 active | Q61009;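 active = mean replicate inhibition of at least 70% and a set share of replicates each scoring 70 or more; inconclusive = meets just one of the two criteria; inactive = fails both criteria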;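 note: 0% = median of neutral control wells and 100% = median of positive control wells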
Target sequence (Q61009 whole entry, looked up): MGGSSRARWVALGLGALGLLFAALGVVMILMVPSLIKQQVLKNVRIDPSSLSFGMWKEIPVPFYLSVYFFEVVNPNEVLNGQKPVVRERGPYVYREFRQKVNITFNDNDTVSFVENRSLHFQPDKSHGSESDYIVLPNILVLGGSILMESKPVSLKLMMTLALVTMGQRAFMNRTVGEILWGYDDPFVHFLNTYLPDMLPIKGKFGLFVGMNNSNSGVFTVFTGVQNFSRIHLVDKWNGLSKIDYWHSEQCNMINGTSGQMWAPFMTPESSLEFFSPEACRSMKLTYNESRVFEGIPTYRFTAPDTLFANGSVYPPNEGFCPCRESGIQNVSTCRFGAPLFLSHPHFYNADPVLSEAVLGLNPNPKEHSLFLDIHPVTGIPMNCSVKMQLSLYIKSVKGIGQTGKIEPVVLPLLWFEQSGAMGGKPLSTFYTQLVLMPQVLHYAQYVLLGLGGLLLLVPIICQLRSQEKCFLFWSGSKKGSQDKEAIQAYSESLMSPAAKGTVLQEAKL
Calb FLC – C. albicans growth modulation with fluconazole; C. albicans CaCi-2 + fluconazole, Alamar Blue growth, 48 h; growth inhibition, % (no concentration beside the values); 0.57% of 300,000 active; AID 1979;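 active = growth inhibition above about 58% in most replicates, limit read from the data, passing the limit was not always enough; inconclusive = exactly half the replicates above a set limit; inactive = most replicates below a set limit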;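 note: all wells also contain fluconazole at 8 µg/ml as a sub-toxic cotreatment; 0% = median of DMSO wells and 100% = median of geldanamycin control wells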
MIN6 prolif – induces beta-cell replication in MIN6 cells; MIN6 cells proliferation, ATPlite luminescence, 48 h; cells starved in 0.2% serum; 100% = growth in 10% serum; proliferation, % at 10 µM; 0.29% of 330,000 active;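 active = compounds whose signal lies at least 3.5 SD above the mean of all wells on their plate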;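 note: 0% = DMSO-treated cells in low-serum medium and 100% = 10% serum control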
Insulin prom up – MIN6 insulin promoter up-regulation. MIN6 insulin promoter-GFP reporter, high-content imaging; stronger effect = higher value. z-score at 5 µM. 0.3% of 190,000 active;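 active = z-score above 3 at 5 µM with at least 500 cells counted in the well; inconclusive = wells under 500 cells, flagged as cytotoxic or low count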
Numbers without * were called inactive; ? = inconclusive; nt = no result given. Hits are enriched below; roughly 2.4% of the tested compounds scored in any of these assays.

SMILES	SR-BI DiI-HDL act	HTR2A ag	SR-BI DiI inh	Calb FLC	MIN6 prolif	Insulin prom up
Oc1[nH]c2c(Cl)cc(Cl)cc2c1N=NC(=S)NCC1CCCO1 (configuration not stated)	-38.0	3.5	38.0	97.0*	0.0	-3.65
O=C(CSc1nc(-c2ccccc2)cc(C(F)(F)F)n1)NCc1ccco1	-22.5	0.3	22.5	1.7	-0.7	-0.37
O=C1c2ccccc2NC(c2cn[nH]c2-c2ccc(Cl)cc2)N1O (configuration not stated)	3.4	3.4	-3.4	90.6*	-1.3	-0.35
Nc1nc2c(s1)CCCCCCCCCC2	nt	-0.1	nt	-8.3	-1.1	-0.36
CCOc1ccc(OCC)c(-c2c(=O)n(OCc3ccccc3Br)c3ccccc3[n+]2[O-])c1	-21.1	-4.6	21.1	0.6	-3.6	-2.69
C=CCn1c(Oc2ccc(C=O)cc2OCC)nc2c1c(=O)n(C)c(=O)n2C	nt	3.8	nt	7.8	-6.7	nt
COc1ccc(Br)cc1/C=N/NC(=O)CNC(=O)C1COc2ccccc2O1 (configuration not stated)	0.7	2.7	-0.7	-36.2	3.9	nt
CC(C)c1ccc(NC(=O)c2ccccc2NC(=O)C2CCCCC2C(=O)O)cc1 (configuration not stated)	-1.4	-3.4	1.4	31.0	-1.5	nt
O=C(CN1C(=O)S/C(=C\c2ccccn2)C1=O)Nc1ccccc1	15.6	0.8	-15.6	109.0*	-2.8	nt
O=[N+]([O-])c1cc(S(=O)(=O)C(F)(F)F)ccc1Sc1nc2ccccc2s1	5.4	4.1	-5.4	110.9*	-5.4	0.24
Cc1cc(C)cc(C(=O)OCC(=O)Nc2ncccn2)c1	1.3	-4.7	-1.3	nt	0.2	nt
COc1ccc(CCNC(=O)C2CC(=O)N(c3ccc(C)cc3)C2)cc1 (configuration not stated)	nt	1.9	nt	-13.3	-1.1	nt
COC(=O)[C@@]12C[C@@H](CC(=O)NCc3cccc(C(F)(F)F)c3)C(=O)N(CCc3ccc(OC)c(OC)c3)C1=CCC(C)(C)C2	nt	3.4	nt	nt	nt	nt
CC(C)c1cc(C(=O)N2CCCC(C(=O)c3ccc4ccccc4c3)C2)on1 (configuration not stated)	-0.8	-5.0	0.8	7.7	-3.8	0.23
O=C(O)CCCCCn1c(O)c(C=C2N=c3ccccc3=N2)sc1=S	26.2	-0.6	-26.2	83.2*	0.0	0.65
Cc1ccc(S(=O)(=O)CCC(=O)Nc2nc(C(C)(C)C)cs2)cc1	7.4	-2.2	-7.4	-1.2	-3.4	nt
COc1ccc(C(=O)OCC(=O)NC2CC2)cc1F	0.6	5.5	-0.6	nt	2.8	nt
Cc1ccc(C(=O)OCC(=O)Nc2nc(-c3ccccc3)cs2)cc1NC(=O)c1ccco1	-83.5	-1.3	83.5*	4.2	-4.6	-0.07
COCCNC(=O)C1(C)CCN(C(=O)c2ccc(SC(F)(F)F)cc2)C1 (configuration not stated)	nt	2.0	nt	nt	nt	nt
C/C(=N/Nc1nc(-c2ccc(Cl)cc2)cs1)c1cccs1	-79.1	-1.1	79.1*	-15.9	-4.8	-1.15
S=C1Cc2ccccc2N1	-96.6	9.9	96.6*	63.5	nt	?
Cc1ccc(-c2nc3ccc(Cl)cc3c(=O)n2O)cc1	25.2	6.8	-25.2	106.3*	-3.3	nt
CN(CCCNC(=O)CCCOc1cc(=O)n(C)c2ccccc12)Cc1ccccc1	8.1	3.1	-8.1	116.5*	-2.8	0.07
CC1=[N+](C)c2c(ccc3cccnc23)C1(C)C	97.3*	7.5	-97.3	nt	nt	0.45
COc1ccc(C2=NC(=O)/C(=C\c3cc(OC)c(OC)c(OC)c3)O2)cc1	34.3	-1.7	-34.3	nt	nt	3.04*
COc1ccc(C)cc1Nc1n[n+](-c2ccccc2)c(-c2ccc(N(C)C)cc2)s1	-72.9	1.2	72.9*	104.9*	-8.6	nt
O=C(c1ccc(Cl)cc1)N1N=CCC1(O)c1ccc(Cl)cc1 (configuration not stated)	-88.4	4.3	88.4*	-18.2	-4.9	nt
O=C1C2CCCCN2C(=O)N1CCN1CCN(c2ccc([N+](=O)[O-])cc2)CC1 (configuration not stated)	-45.1	-1.8	45.1	-9.8	-1.4	0.33
